Measured values: ChEMBL document CHEMBL4118027, “Preussilides A-F, Bicyclic Polyketides from the Endophytic Fungus Preussia similis with Antiproliferative Activity” (J Nat Prod, 2017)
≈ marks a conversion by molar mass, not a printed value. Calls of active or inactive are those of the source. The rule behind the calls is not given here.

Key:
Setaria italica = test: Phytotoxicity against Setaria italica assessed as inhibition of seedling germination at 100 ug/disk; assay type: functional, organism-based
MCF7 = test: Cytotoxicity against human MCF7 cells assessed as reduction in cell viability after 5 days by MTT assay; assay type: functional, cell-based; details: MCF7, 120 h
In short: (§1)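 MTT viability assay run over 5 days on a panel of eight lines (L929, KB3.1, A431, A549, SKOV-3, PC-3, MCF-7, U2OS). IC50 values were derived.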

Candida albicans = test: Antifungal activity against Candida albicans DSM 1665 by serial dilution method; assay type: functional, organism-based
Pseudomonas aeruginosa = test: Antibacterial activity against Pseudomonas aeruginosa PA14 by serial dilution method; assay type: functional, organism-based
A-431 = test: Cytotoxicity against human A431 cells assessed as reduction in cell viability after 5 days by MTT assay; assay type: functional, cell-based; details: A-431, 120 h; in short: as §1
U2OS [1] = test: Cytotoxicity against human U2OS cells assessed as reduction in cell viability after 5 days by MTT assay; assay type: functional, cell-based; details: 120 h; in short: as §1
A549 = test: Cytotoxicity against human A549 cells assessed as reduction in cell viability after 5 days by MTT assay; assay type: functional, cell-based; details: A549, 120 h; in short: as §1
Staphylococcus aureus = test: Antibacterial activity against Staphylococcus aureus DSM 346 by serial dilution method; assay type: functional, organism-based
Micrococcus luteus = test: Antibacterial activity against Micrococcus luteus DSM 1790 by serial dilution method; assay type: functional, organism-based
Bacillus subtilis = test: Antibacterial activity against Bacillus subtilis DSM 10 by serial dilution method; assay type: functional, organism-based
Escherichia coli = test: Antibacterial activity against Escherichia coli DSM 498 by serial dilution method; assay type: functional, organism-based
L929 [2] = test: Induction of nuclear fragmentation in mouse L929 cells at cytotoxic IC50 by DAPI staining based microscopic method; assay type: functional, cell-based
KB 3-1 = test: Cytotoxicity against human KB3-1 cells assessed as reduction in cell viability after 5 days by MTT assay; assay type: functional, cell-based; details: KB 3-1, 120 h; in short: as §1
SK-OV-3 = test: Cytotoxicity against human SKOV3 cells assessed as reduction in cell viability after 5 days by MTT assay; assay type: functional, cell-based; details: SK-OV-3, 120 h; in short: as §1
Yamadazyma tenuis = test: Antifungal activity against Candida tenuis MUCL 29892 by serial dilution method; assay type: functional, organism-based
PC-3 = test: Cytotoxicity against human PC3 cells assessed as reduction in cell viability after 5 days by MTT assay; assay type: functional, cell-based; details: PC-3, 120 h; in short: as §1
Rhodotorula glutinis = test: Antifungal activity against Rhodotorula glutinis DSM 10134 by serial dilution method; assay type: functional, organism-based
Wickerhamomyces anomalus = test: Antifungal activity against Pichia anomala DSM 6766 by serial dilution method; assay type: functional, organism-based
[3] = tested on: Schizosaccharomyces pombe; test: Antifungal activity against Schizosaccharomyces pombe DSM 70572 by serial dilution method; assay type: functional, organism-based
Caenorhabditis elegans = test: Nematicidal activity against Caenorhabditis elegans up to 100 ug/ml; assay type: functional, organism-based
[4] = tested on: Mycolicibacterium smegmatis; test: Antibacterial activity against Mycobacterium smegmatis ATCC 700084 by serial dilution method; assay type: functional, organism-based
L929 [5] = test: Cytotoxicity against mouse L929 cells assessed as reduction in cell viability after 5 days by MTT assay; assay type: functional, cell-based; details: L929, 120 h; in short: as §1
Mucor hiemalis = test: Antifungal activity against Mucor hiemalis DSM 2656 by serial dilution method; assay type: functional, organism-based
[6] = tested on: Chromobacterium violaceum; test: Antibacterial activity against Chromobacterium violaceum DSM 30191 by serial dilution method; assay type: functional, organism-based
Lepidium sativum = test: Phytotoxicity against Lepidium sativum assessed as inhibition of seedling germination at 100 ug/disk; assay type: functional, organism-based
U2OS [7] = test: Cell cycle arrest in human U2OS cells assessed as accumulation at sub-G1 phase at 5 to 10 ug/ml after 18 hrs by propidium iodide staining based flow cytometry; assay type: functional
In short: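 U2OS were seeded at 7 × 10^5/well in six-well plates and exposed to 5 or 10 μg/mL for 18 h after spreading, with untreated and DMSO mock controls. Cells were trypsinized, fixed in 2% PFA/PBS, then in ice-cold methanol 30 min. Staining: anti-tubulin/anti-lamin antibodies plus RNase A and propidium iodide. Flow cytometry assigned G1, S, G2-M and sub-G1 by DNA content.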

Aspergillus fumigatus = test: Antifungal activity against Aspergillus fumigatus DSM 819 by serial dilution method; assay type: functional
Sclerotinia sclerotiorum [8] = test: Antifungal activity against Sclerotinia sclerotiorum DSM 1946 at 100 ug/disk after 5 days by disk diffusion assay; assay type: functional; details: DSM 1946, 120 h, read-out: IZ
In short: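 Disk diffusion on YMG medium seeded with a mycelial suspension of the non-sporulating test fungus. Paper disks carried […] compound. Nystatin at 20 μg/disk was the positive control. Inhibition zone diameter (mm) was read after 5 days.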

U2OS [9] = test: Induction of morphological changes in human U2OS cells assessed as multipolar and duplicated spindle formation at 0.5 ug/ml after 24 hrs by DAPI staining based immunofluorescence microscopic method; assay type: functional, cell-based
In short: (§2)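 U2OS in DMEM (4.5 g/L glucose, 10% FBS), 37 °C, 7% CO2, seeded 3 × 10^4/well on fibronectin-coated coverslips and adhered 16 h. Treated 24 h at 0.25, 0.5, 2.5, 5 or 10 μg/mL (diluted from 1 mg/mL DMSO stock), DMSO control. Fixed in 4% PFA/PBS 20 min; anti-α-tubulin (DM1A), phalloidin-Alexa 488 and DNA stain; immunofluorescence imaging.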

Mucor plumbeus = test: Antifungal activity against Mucor plumbeus MUCL 49355 by serial dilution method; assay type: functional
U2OS [10] = test: Induction of morphological changes in human U2OS cells at 0.5 ug/ml after 24 hrs by DAPI staining based immunofluorescence microscopic method
U2OS [11] = test: Induction of morphological changes in human U2OS cells assessed as aberrantly sized cells with abnormal small nuclei formation at 0.5 ug/ml after 24 hrs by DAPI staining based immunofluorescence microscopic method; assay type: functional, cell-based; in short: as §2
U2OS [12] = test: Induction of apoptosis in human U2OS cells assessed as caspase-3/7 cleavage at 250 nM after 16 hrs by caspase-3/7 green reagent based flow cytometry (reference value: 8.04%); assay type: functional
Sclerotinia sclerotiorum [13] = test: Antifungal activity against Sclerotinia sclerotiorum DSM 1946 at 20 ug/disk after 5 days by disk diffusion assay; assay type: functional, organism-based
In short: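 Disk diffusion on YMG medium seeded with a mycelial suspension of the non-sporulating fungus; paper disks loaded with test material; inhibition zone diameter in mm read after 5 days.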

Molecule | Activity (Setaria italica) | IC50 (MCF7) | Activity (Candida albicans) | Activity (Pseudomonas aeruginosa) | IC50 (A-431) | IC50 (U2OS [1]) | IC50 (A549) | Activity (Staphylococcus aureus) | Activity (Micrococcus luteus) | Activity (Bacillus subtilis) | Activity (Escherichia coli) | Activity (L929 [2]) | IC50 (KB 3-1) | IC50 (SK-OV-3) | Activity (Yamadazyma tenuis) | IC50 (PC-3) | Activity (Rhodotorula glutinis) | Activity (Wickerhamomyces anomalus) | Activity [3] | IC50 (L929 [5]) | other results
CC(=O)CC1=C(C)C=C2C[C@@H](C)[C@@H](O)[C@@H](C)[C@@H]2[C@H]1/C=C(C)/C=C(C)/C=C/C(=O)O | inactive | 22.1 µM | inactive | inactive | 35.1 µM | > 2510 µM | 70.3 µM | inactive | inactive | inactive | inactive | Active | 11.3 µM | 32.4 µM | inactive | 60.2 µM | inactive | inactive | inactive | 17.3 µM | Activity (Caenorhabditis elegans): inactive; Activity [4]: inactive; Activity (Mucor hiemalis): inactive; Activity [6]: inactive; Activity (Lepidium sativum): inactive
COC(=O)/C=C/C(C)=C/C(C)=C/[C@H]1C(C[C@H](C)O)=C(C)C=C2C[C@@H](C)C(=O)[C@@H](C)[C@@H]21 | inactive | 55.8 µM | inactive | inactive | 55.8 µM | > 2430 µM | 41.2 µM | inactive | inactive | inactive | inactive | Active | 23 µM | 29.1 µM | inactive | 41.2 µM | inactive | inactive | inactive | 80 µM | Activity (Caenorhabditis elegans): inactive; Activity [4]: inactive; Activity (Mucor hiemalis): inactive; Activity [6]: inactive; Activity (Lepidium sativum): inactive
CC1=C(C[C@H](C)O)[C@H](/C=C(C)/C=C(C)/C=C/C(=O)O)[C@@H]2C(=C1)C[C@@H](C)C(=O)[C@H]2C | inactive | 24.3 µM | inactive | inactive | 20.3 µM | 7.03 µM | 60.3 µM | inactive | inactive | inactive | inactive | Active | 6 µM | 22.6 µM | inactive | 47.7 µM | inactive | inactive | inactive | 6.5 µM | Activity (U2OS [7]): Active; MIC (Aspergillus fumigatus): 35.5 µg/mL (≈ 89.1 µM); zone of inhibition at 100 µg/disc (Sclerotinia sclerotiorum [8]): 28 mm; Activity (U2OS [9]): Active; MIC (Mucor plumbeus): 150 µg/mL (≈ 376 µM); Activity (U2OS [10]): Active; Activity (Caenorhabditis elegans): inactive; Activity [4]: inactive; Activity (U2OS [11]): Active; Activity (Mucor hiemalis): inactive; Activity [6]: inactive; Activity (Lepidium sativum): inactive
COC(=O)/C=C/C(C)=C/C(C)=C/[C@H]1C(CC(C)=O)=C(C)C=C2C[C@@H](C)C(=O)[C@@H](C)[C@@H]21 | inactive | > 2440 µM | inactive | inactive | > 2440 µM | 22.2 µM | > 2440 µM | inactive | inactive | inactive | inactive | Active | 51.2 µM | > 2440 µM | inactive | > 2440 µM | inactive | inactive | inactive | 53.6 µM | Activity (Caenorhabditis elegans): inactive; Activity [4]: inactive; Activity (Mucor hiemalis): inactive; Activity [6]: inactive; Activity (Lepidium sativum): inactive
C/C(=C\c1csc(C)n1)[C@@H]1C[C@@H]2O[C@]2(C)CCC[C@H](C)[C@H](O)[C@@H](C)C(=O)C(C)(C)[C@@H](O)CC(=O)O1 [PATUPILONE] | – | 0.00015 µM | – | – | 7.3e-05 µM | 0.000104 µM | 0.00015 µM | – | – | – | – | – | 6.1e-05 µM | 2.36e-05 µM | – | 0.00025 µM | – | – | – | 0.0017 µM | –
CN[C@@H]1C[C@H]2O[C@@](C)([C@@H]1OC)n1c3ccccc3c3c4c(c5c6ccccc6n2c5c31)C(=O)NC4 [STAUROSPORINE] | – | – | – | – | – | – | – | – | – | – | – | – | – | – | – | – | – | – | – | – | Activity (U2OS [12]): 22.6%
C[C@@H]1C[C@@H]([C@H](O)CC2CC(=O)NC(=O)C2)C(=O)[C@@H](C)C1 [CYCLOHEXIMIDE] | – | – | – | – | – | – | – | – | – | – | – | – | – | – | – | – | – | – | – | – | MIC (Aspergillus fumigatus): 33.3 µg/mL (≈ 118 µM)
NYSTATIN | – | – | – | – | – | – | – | – | – | – | – | – | – | – | – | – | – | – | – | – | inhibition zone (IZ) (Sclerotinia sclerotiorum [13]): 32 mm
CC(=O)CC1=C(C)C=C2C[C@@H](C)C(=O)[C@@H](C)[C@@H]2[C@H]1/C=C(C)/C=C(C)\C=C\C(=O)O | inactive | 15.4 µM | inactive | inactive | 17.9 µM | > 2520 µM | 47.9 µM | inactive | inactive | inactive | inactive | Active | 17.4 µM | 20.2 µM | inactive | 45.4 µM | inactive | inactive | inactive | 24.7 µM | Activity (Caenorhabditis elegans): inactive; Activity [4]: inactive; Activity (Mucor hiemalis): inactive; Activity [6]: inactive; Activity (Lepidium sativum): inactive
